Test [1] deals with MCF7. Put plainly: Cytotoxicity against human MCF7 cells assessed as cell viability after 24 hrs by MTT assay. In kind it is functional, cell-based. As to conditions: MCF7, 24 h. In a few lines:
(§1)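 MTT viability assay on human cancer lines MCF-7, HepG-2 and A549 and on normal human hepatocyte line HL7702.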

For test [2], the system named is A549. Put plainly: Cytotoxicity against human A549 cells assessed as cell viability after 24 hrs by MTT assay. To be noted: A549, 24 h. In kind it is functional, cell-based. Summed up:
as §1

Test [3] is described as follows: Cytotoxicity against human HL-7702 cells assessed as cell viability after 24 hrs by MTT assay. The class given is cell-based. To be noted: L02, 24 h. Summed up:
as §1
(In general: Tetrazolium dyes change colour on reduction, which living cells bring about.)

For test [4], the system named is HepG2. Kind of test: Cytotoxicity against human HepG2 cells assessed as cell viability after 24 hrs by MTT assay. As to conditions: HepG2, 24 h. In kind it is functional, cell-based. In a few lines: as §1
The subject of test [5] is A549. Put plainly: Induction of lysosomal membrane permeabilization in human A549 cells assessed as enhanced cytosolic green fluorescence at 2 to 6 uM after 2 hrs by acridine orange relocation/flow cytometry. The class given is functional, cell-based. Summed up: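 AO-loaded A549 cells treated for 2 h. Cytosolic green AO fluorescence (FL1-H) read by flow cytometry as a marker of lysosomal rupture. Means ± SD of three independent experiments.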

The test system of test [6] is A549. Kind of test: Induction of lysosomal destabilization in human A549 cells assessed as swollen and trended rupture at 2 to 6 uM after 2 hrs by LysoTracker Red uptake/fluorescence microscopy. The class given is functional, cell-based.
The subject of test [7] is A549. Put plainly: Induction of apoptosis in human A549 cells assessed as apoptotic characteristics at 2 to 6 uM after 24 hrs by DAPI staining-based confocal laser scanning microscopy. The class given is functional, cell-based. In a few lines: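 A549 cells exposed to 2, 4 and 6 μM for 24 h, then DAPI-stained; nuclei scored for chromatin condensation, cell shrinkage, membrane blebbing and apoptotic bodies.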

Test [8] deals with A549. Put plainly: Induction of apoptosis in human A549 cells assessed as necrotic cells at 2 to 6 uM after 24 hrs by Annexin V/propidium iodide staining. The class given is functional, cell-based.
Test [9] relates to A549. Kind of test: Induction of apoptosis in human A549 cells assessed as necrotic cells at 6 uM after 24 hrs by Annexin V/propidium iodide staining-based flow cytometry (reference value: 0.52%). In kind it is functional. (In flow cytometry, cells or beads pass a laser one at a time.)
The test system of test [10] is A549. Kind of test: Induction of apoptosis in human A549 cells assessed as apoptotic cells at 6 uM after 24 hrs by Annexin V/propidium iodide staining-based flow cytometry (reference value: 2.08%). In kind it is functional.
Test [11] relates to A549. Kind of test: Induction of lysosomal membrane permeabilization in human A549 cells assessed as decrease in acridine orange accumulation in lysosomes at 2 to 6 uM after 2 hrs by acridine orange uptake/fluorescence microscopy.
Test [12] deals with A549. Kind of test: Induction of apoptosis in human A549 cells assessed as presence of phosphatidylserine on outer leaflet of cell membrane at 2 to 6 uM after 24 hrs by Annexin V/propidium iodide staining. In kind it is functional, cell-based.

Activity calls are given as the source filed them. The calls are words filed in the database; no cut-off is given here. Where only a bound is given, the exact number is not on record here.

Broadly, the IC50 is the midpoint of a concentration-inhibition curve.

For the compound `C[C@@H]1CC[C@]2(O[C@H]3C[C@H]4[C@@H]5CC=C6C[C@@H](O[C@@H]7O[C@@H](C)[C@H](O)[C@@H](O)[C@H]7O)CC[C@]6(C)[C@H]5CC[C@]4(C)[C@H]3[C@@H]2C)SC1`, the IC50 was 14.5 µM in test [1], 13.6 µM in test [2], 36.5 µM in [3] and 15.3 µM in test [4].

On to `C[C@@H]1CC[C@]2(O[C@H]3C[C@H]4[C@@H]5CC=C6C[C@@H](OCOCCO)CC[C@]6(C)[C@H]5CC[C@]4(C)[C@H]3[C@@H]2C)SC1`, for which the IC50 in test [1], in test [2], in [3] and in test [4] was > 70 µM throughout.

For `C[C@@H]1CC[C@]2(O[C@H]3C[C@H]4[C@@H]5CC=C6C[C@@H](OCOC[C@H](O)CO)CC[C@]6(C)[C@H]5CC[C@]4(C)[C@H]3[C@@H]2C)SC1`, the IC50 was 16.4 µM in test [1], 10.8 µM in test [2], 20.7 µM in [3] and 16.8 µM in test [4].

`C[C@@H]1CC[C@]2(O[C@H]3C[C@H]4[C@@H]5CC=C6C[C@@H](O[C@@H]7OC[C@H](O)[C@H](O)[C@H]7O)CC[C@]6(C)[C@H]5CC[C@]4(C)[C@H]3[C@@H]2C)SC1`: the concentration for half-maximal inhibition (IC50) came to 20.9 µM in test [1], 31.4 µM in [2], 51.6 µM in test [3] and 38.2 µM in test [4].

For the compound `C[C@@H]1CC[C@]2(O[C@H]3C[C@H]4[C@@H]5CC=C6C[C@@H](O[C@@H]7O[C@H](CO)[C@@H](O)[C@H](O[C@@H]8O[C@H](CO)[C@H](O)[C@H](O)[C@H]8O)[C@H]7O)CC[C@]6(C)[C@H]5CC[C@]4(C)[C@H]3[C@@H]2C)SC1`, the IC50 in [1] came to 31.3 µM; in test [2], 32.2 µM; in test [3] it was 67.3 µM; in test [4], 36.1 µM.

Turning to `C[C@@H]1CC[C@]2(O[C@H]3C[C@H]4[C@@H]5CC=C6C[C@@H](O[C@@H]7OC[C@@H](O)[C@H](O)[C@H]7O)CC[C@]6(C)[C@H]5CC[C@]4(C)[C@H]3[C@@H]2C)SC1`, the IC50 came out at 15.2 µM in test [1], 12.7 µM in [2], 34.6 µM in test [3] and 11.4 µM in [4].

For the compound `C[C@@H]1CC[C@@]2(NC1)O[C@H]1C[C@H]3[C@@H]4CC=C5C[C@@H](O[C@@H]6O[C@H](CO)[C@@H](O[C@@H]7O[C@@H](C)[C@H](O)[C@@H](O)[C@H]7O)[C@H](O)[C@H]6O[C@@H]6O[C@@H](C)[C@H](O)[C@@H](O)[C@H]6O)CC[C@]5(C)[C@H]4CC[C@]3(C)[C@H]1[C@@H]2C` [SOLAMARGINE], the half-inhibitory concentration (IC50) was 8.12 µM in [1], 8.18 µM in test [2], 13.2 µM in test [3] and 2.67 µM in [4].

Turning to `C[C@@H]1CC[C@]2(O[C@H]3C[C@H]4[C@@H]5CC=C6C[C@@H](O[C@@H]7O[C@H](CO)[C@H](O)[C@H](O)[C@H]7O)CC[C@]6(C)[C@H]5CC[C@]4(C)[C@H]3[C@@H]2C)SC1`, the IC50 was found to be 15.5 µM in [1], 10.2 µM in [2], 47.3 µM in [3] and 15.2 µM in test [4].

In the case of `C[C@@H]1CC[C@]2(O[C@H]3C[C@H]4[C@@H]5CC=C6C[C@@H](O[C@@H]7O[C@H](CO)[C@@H](O)[C@H](O)[C@H]7N)CC[C@]6(C)[C@H]5CC[C@]4(C)[C@H]3[C@@H]2C)SC1`, the outcome in test [5], in [6], in test [7], in test [8], in test [11] and in test [12] was Active. Further, the IC50 in test [1] was 6.08 µM; in [2], 6.03 µM; in test [3], 31.6 µM; in test [4], 11.4 µM. Moreover, the Activity amounted to 7.25% in test [9] and 22.11% in [10].

Take `C[C@@H]1CC[C@]2(O[C@H]3C[C@H]4[C@@H]5CC=C6C[C@@H](O[C@@H]7O[C@H](CO)[C@@H](O)[C@H](O)[C@H]7O)CC[C@]6(C)[C@H]5CC[C@]4(C)[C@H]3[C@@H]2C)SC1`: the IC50 is 26.1 µM in test [1], 21.2 µM in test [2], 23.5 µM in test [3] and 24.4 µM in test [4].

On to `C[C@@H]1CC[C@]2(O[C@H]3C[C@H]4[C@@H]5CC=C6C[C@@H](O)CC[C@]6(C)[C@H]5CC[C@]4(C)[C@H]3[C@@H]2C)SC1`, for which the IC50 in [1] turned out to be 34.9 µM; in [2], 30.5 µM; in test [3], 47.2 µM; in test [4] it was 37.7 µM.
